From ChEMBL document CHEMBL4011648, “Adamantyl Antiestrogens with Novel Side Chains Reveal a Spectrum of Activities in Suppressing Estrogen Receptor Mediated Activities in Breast Cancer Cells” (J Med Chem, 2017)
Activity calls are given as the source filed them. The calls are words filed in the database; no cut-off is given here.

Key:
MCF7 [1] = assay: Antiproliferative activity against ER-positive human MCF7 cells at 3 uM after 6 days by WST-1 assay; assay type: functional
Method in brief: (§1)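 MCF-7 cells (ATCC), 6-day compound exposure; viability by WST-1 absorbance at 450 nm, expressed relative to vehicle-treated controls. Run in triplicate; 3 μM single-concentration screen values are averages of two to three independent experiments. Dose-response curves give IC50.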

MDA-MB-231 = assay: Antiproliferative activity against ERalpha-negative human MDA-MB-231 cells at 3 uM after 6 days by WST-1 assay; assay type: functional, cell-based
Method in brief: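 ERα-negative MDA-MB-231 breast cancer cells screened for proliferation with compound at 3 μM; WST-1 read-out at 450 nm after 6 days, relative to vehicle.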

[2] = target: T1, Estrogen receptor (Homo sapiens) (UniProt P03372); assay: Downregulation of human ERalpha in human MCF-7 cells at 3 x 10^-8 M after 24 hrs by Western blot method; assay type: cell-based
T1 sequence (whole entry): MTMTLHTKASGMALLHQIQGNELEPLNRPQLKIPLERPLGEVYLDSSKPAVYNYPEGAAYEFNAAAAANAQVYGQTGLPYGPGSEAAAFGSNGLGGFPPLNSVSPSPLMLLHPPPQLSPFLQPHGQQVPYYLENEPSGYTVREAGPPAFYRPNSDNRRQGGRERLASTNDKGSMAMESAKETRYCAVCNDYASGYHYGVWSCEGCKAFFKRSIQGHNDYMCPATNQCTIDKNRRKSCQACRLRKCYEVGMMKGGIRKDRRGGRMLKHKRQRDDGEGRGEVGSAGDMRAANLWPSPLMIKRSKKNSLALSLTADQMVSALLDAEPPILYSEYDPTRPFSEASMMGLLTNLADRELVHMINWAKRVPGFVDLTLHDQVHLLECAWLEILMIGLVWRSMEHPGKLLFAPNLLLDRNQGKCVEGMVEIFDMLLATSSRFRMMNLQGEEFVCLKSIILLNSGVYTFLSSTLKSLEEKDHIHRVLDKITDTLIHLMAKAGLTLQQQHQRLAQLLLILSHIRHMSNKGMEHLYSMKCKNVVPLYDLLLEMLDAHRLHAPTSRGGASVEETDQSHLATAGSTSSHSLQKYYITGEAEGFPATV
Method in brief: (§2)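 MCF-7 cells treated 24 h at 3 × 10−10, 3 × 10−8 or 3 × 10−6 M; whole-cell extracts with protease/phosphatase inhibitors, 10% SDS-PAGE, nitrocellulose, probed with anti-ERα F10 and β-actin; ERα given as percent of vehicle.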

[3] = target: T1, Estrogen receptor (Homo sapiens); assay: Downregulation of ER-alpha levels in ER-positive human MCF-7 cells at 3 uM after 24 hrs by in-cell Western assay
[4] = target: T1, Estrogen receptor (Homo sapiens); assay: Displacement of [3H]estradiol from full-length human ERalpha receptor by scintillation counting relative to estradiol
Estrogen receptor [5] = target: T2, Estrogen receptor (Homo sapiens, UniProt P03372); assay: Downregulation of ERalpha in human MCF-7 cells assessed as reduction of estradiol-induced PgR mRNA levels after 24 hrs by RT-PCR method; assay type: cell-based
T2 sequence (P03372 whole entry): T1 sequence (whole entry)
Method in brief: (§3)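 MCF-7 cells in full medium (5% FBS) with 3 × 10−10 M E2, treated 24 h across a concentration range; TRIzol RNA, reverse transcription, SYBR green qPCR for GREB1, PgR or pS2 normalized to 36B4, fold change versus vehicle; mean ± SD of at least two independent experiments in triplicate.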

Estrogen receptor [6] = target: T2, Estrogen receptor; assay: Downregulation of ERalpha in human MCF-7 cells assessed as reduction of estradiol-induced GREB1 mRNA levels after 24 hrs by RT-PCR method; assay type: cell-based; method in brief: as §3
Estrogen receptor [7] = target: T2, Estrogen receptor; assay: Downregulation of human ERalpha in human MCF-7 cells after 24 hrs by in-cell Western immunoassay method; assay type: cell-based
Method in brief: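 MCF-7 cells at 3000 cells/well treated 24 h (3 μM screen or dose-response); formaldehyde-fixed, Triton-permeabilized, stained with rabbit HC-20 anti-ERα overnight at 4 °C, IR secondary plus Cell Tag 700 normalization; in-cell Western imaging, ERα relative to vehicle, average of at least three independent experiments.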

Estrogen receptor [8] = target: T2, Estrogen receptor; assay: Downregulation of ERalpha in human MCF-7 cells assessed as reduction of estradiol-induced pS2 mRNA levels after 24 hrs by RT-PCR method; assay type: cell-based; method in brief: as §3
[9] = target: T1, Estrogen receptor (Homo sapiens); assay: Downregulation of human ERalpha in human MCF-7 cells at 3 x 10^-10 M after 24 hrs by Western blot method; assay type: cell-based; method in brief: as §2
MCF7 [10] = assay: Antiproliferative activity against ER-positive human MCF7 cells after 6 days by WST-1 assay; assay type: functional, cell-based; conditions: MCF7, 144 h; method in brief: as §1
[11] = target: T1, Estrogen receptor (Homo sapiens); assay: Downregulation of human ERalpha in human MCF-7 cells at 3 x 10^-6 M after 24 hrs by Western blot method; assay type: cell-based; method in brief: as §2
Estrogen receptor [12] = target: T2, Estrogen receptor; assay: Displacement of [3H]estradiol from full-length human ERalpha receptor by scintillation counting

Activity [3] | RBA [4] [%] | Ki (Estrogen receptor [12]) [nM] | Structure (SMILES) | Activity (MCF7 [1]) | Activity (MDA-MB-231) | also measured
Active | 51 | 0.4 | O=C(O)/C=C/c1ccc(C(=C2C3CC4CC(C3)CC2C4)c2ccc(O)cc2)cc1 | Active | inactive | Activity [2]: Active; IC50 (Estrogen receptor [5]): 500 nM; IC50 (Estrogen receptor [6]): 500 nM; IC50 (Estrogen receptor [7]): 17 nM; IC50 (Estrogen receptor [8]): 500 nM; Activity [9]: Active; IC50 (MCF7 [10]): 31 nM; Activity [11]: Active
Active | 28 |  | CCCCNC(=O)/C=C/c1ccc(C(=C2C3CC4CC(C3)CC2C4)c2ccc(O)cc2)cc1 | Active | inactive | 
inactive | 13 | 3.3 | CCOC(=O)/C=C/c1ccc(C(=C2C3CC4CC(C3)CC2C4)c2ccc(O)cc2)cc1 |  | inactive | 
 | 18 | 1.1 | CCCNC(=O)/C=C/c1ccc(C(=C2C3CC4CC(C3)CC2C4)c2ccc(O)cc2)cc1 | Active | inactive | 
inactive | 54 |  | O=C(/C=C/c1ccc(C(=C2C3CC4CC(C3)CC2C4)c2ccc(O)cc2)cc1)OCCO |  | inactive | 
Active | 14 | 1.4 | N#C/C=C/c1ccc(C(=C2C3CC4CC(C3)CC2C4)c2ccc(O)cc2)cc1 | inactive | inactive | 
inactive | 46 |  | COC(=O)/C=C/c1ccc(C(=C2C3CC4CC(C3)CC2C4)c2ccc(O)cc2)cc1 |  | inactive | 
Active | 35 | 0.57 | NCCNC(=O)/C=C/c1ccc(C(=C2C3CC4CC(C3)CC2C4)c2ccc(O)cc2)cc1 | Active | inactive | 
Active | 11 | 1.8 | CCCCOC(=O)/C=C/c1ccc(C(=C2C3CC4CC(C3)CC2C4)c2ccc(O)cc2)cc1 | 40% | inactive | 
Active | 109 | 0.18 | O=C(/C=C/c1ccc(C(=C2C3CC4CC(C3)CC2C4)c2ccc(O)cc2)cc1)NCCO | 24% | inactive | IC50 (Estrogen receptor [7]): 5.6 nM; IC50 (MCF7 [10]): 2.4 nM
inactive | 28 |  | O=C(/C=C/c1ccc(C(=C2C3CC4CC(C3)CC2C4)c2ccc(O)cc2)cc1)OCCCO |  | inactive | 
inactive | 71 | 0.27 | NC(=O)/C=C/c1ccc(C(=C2C3CC4CC(C3)CC2C4)c2ccc(O)cc2)cc1 |  | inactive | 

The next lines start with the compound.

Structure (SMILES) | Activity [3] | RBA [4] [%] | Ki (Estrogen receptor [12]) [nM] | Activity (MCF7 [1]) | Activity (MDA-MB-231) | also measured
CCCCCNC(=O)/C=C/c1ccc(C(=C2C3CC4CC(C3)CC2C4)c2ccc(O)cc2)cc1 |  | 27 | 0.74 | Active | inactive | 
O=C(/C=C/c1ccc(C(=C2C3CC4CC(C3)CC2C4)c2ccc(O)cc2)cc1)NCCCCCO |  | 31 | 0.65 | Active | inactive | 
CCCCN(C)C(=O)/C=C/c1ccc(C(=C2C3CC4CC(C3)CC2C4)c2ccc(O)cc2)cc1 | inactive | 28 |  | inactive | inactive | 
O=C(/C=C/c1ccc(C(=C2C3CC4CC(C3)CC2C4)c2ccc(O)cc2)cc1)N(CCO)CCO |  | 115 | 0.13 |  | inactive | 
O=C(/C=C/c1ccc(C(=C2C3CC4CC(C3)CC2C4)c2ccc(O)cc2)cc1)NCCCCO |  | 56 | 0.36 | Active | inactive | 
CCC(=C(c1ccc(O)cc1)c1ccc(/C=C/C(=O)O)cc1)c1ccccc1 |  |  |  |  | inactive | 
CN(C)CCNC(=O)/C=C/c1ccc(C(=C2C3CC4CC(C3)CC2C4)c2ccc(O)cc2)cc1 |  | 57 | 0.35 |  | inactive | 
CCCNS(=O)(=O)/C=C/c1ccc(C(=C2C3CC4CC(C3)CC2C4)c2ccc(O)cc2)cc1 | Active | 52 | 0.38 | Active | inactive | 
CN(CCO)C(=O)/C=C/c1ccc(C(=C2C3CC4CC(C3)CC2C4)c2ccc(O)cc2)cc1 |  |  |  |  | inactive | 
O=C(/C=C/c1ccc(C(=C2C3CC4CC(C3)CC2C4)c2ccc(O)cc2)cc1)OCCCCO | Active | 44 | 0.45 |  | inactive | 
CC(C)CCCCCOC(=O)/C=C/c1ccc(C(=C2C3CC4CC(C3)CC2C4)c2ccc(O)cc2)cc1 | Active | 2.8 | 7.1 |  | inactive | 
NCCCNC(=O)/C=C/c1ccc(C(=C2C3CC4CC(C3)CC2C4)c2ccc(O)cc2)cc1 | Active | 54 |  | Active | inactive | 
O=C(/C=C/c1ccc(C(=C2C3CC4CC(C3)CC2C4)c2ccc(O)cc2)cc1)NCCCO |  | 47 |  | 30% | inactive | Activity [2]: Active; IC50 (Estrogen receptor [5]): 50 nM; IC50 (Estrogen receptor [6]): 50 nM; IC50 (Estrogen receptor [7]): 0.53 nM; IC50 (Estrogen receptor [8]): 50 nM; Activity [9]: Active; IC50 (MCF7 [10]): 1.9 nM; Activity [11]: Active
NCCCCNC(=O)/C=C/c1ccc(C(=C2C3CC4CC(C3)CC2C4)c2ccc(O)cc2)cc1 | Active |  |  |  | inactive | 
CCCCCC(=O)/C=C/c1ccc(C(=C2C3CC4CC(C3)CC2C4)c2ccc(O)cc2)cc1 |  | 12 | 1.7 |  | inactive | 
O=C(/C=C/c1ccc(C(=C2C3CC4CC(C3)CC2C4)c2ccc(O)cc2)cc1)NCC(F)(F)F | inactive | 15 | 1.33 |  | inactive | 
